The nature of data set [1]: 1-Octanol-water partition coefficient, log P of the compound by spectrophotometer analysis corrected for ionization. In kind it is physicochemical. Summed up:
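Octanol-water log P was measured by the shake-flask method: UV-spectrophotometric assay of one phase, the other by difference, at least triplicate runs with different sample amounts, averaged. The measured log P was then corrected for ionization.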

Data set [2] in a line: Ionization constant, pKa of quinoline nitrogen group of the compound at 1 mM by potentiometric analysis. In kind it is physicochemical. The method, boiled down:
(§1)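 Potentiometric titration of 10⁻³ M test solutions in ethanol (95%)–water mixtures of varying proportion, 100 ml per titration, at 25 ± 0.1 °C under nitrogen with stirring. Titrant added in 0.25-ml aliquots, with stirring and gas stopped for each pH reading. Acidic function titrated with 0.02 N KOH, basic function with 0.02 N HCl. Boiled distilled, deionized water used for dilutions.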

A short description of data set [3]: 1-Octanol-water partition coefficient, log P of the compound by spectrophotometer analysis. In kind it is physicochemical. Summed up: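 Shake-flask partition between 1-octanol and water. Phase-volume ratio and sample amount set so that test-layer absorbance after partitioning fell between 0.2 and 0.9 in a 1-cm cell. The solute was measured by UV spectrophotometry in one layer only, and the other layer was obtained by difference. P = C_octanol/C_water. At least triplicate runs with different sample amounts, log P averaged.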

Data set [4] in a line: Ionization constant, pKa of 8-hydroxyl group of the compound at 1 mM by potentiometric analysis. It counts as physicochemical. The method, boiled down:
as §1

Data set [5] can be described thus: Ionization constant, pKa of substituent at 5th position of the compound at 1 mM by potentiometric analysis. It counts as physicochemical. Summed up:
as §1

The next data set has as its system Streptococcus mutans. Put plainly: Antibacterial activity against Streptococcus mutans No.6715 assessed as inhibition of bacterial growth after 24 to 48 hrs by spectrophotometric analysis. It counts as functional. As to conditions: for MIC: Streptococcus mutans, No.6715. The method, boiled down:
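S. mutans No. 6715, pure plaque-forming strain; media inoculated with 0.20 ml of a 24-h culture. Incubated anaerobically at 37 °C. Growth was read spectrophotometrically (% T) at 24 and 48 h. Dilution series run in sets of five tubes. MIC (molar) was taken as the lowest drug level whose tubes read above 60% T at 24 h.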

Each structure is given as a SMILES string.

By logP is commonly meant a log measure of how a compound divides between an organic and an aqueous phase. Read a high logP as a more lipophilic compound. Broadly, the pKa is the pH at which an ionisable group is half protonated. As a reminder, the MIC is the lowest concentration that inhibits growth of the organism.

Regarding `OCc1ccc(O)c2ncccc12`, the logP in data set [1] and in data set [3] was 1 in each case. Besides, the pKa at 1000 µM in data set [2] was 4.93; in data set [4] it was 9.53.

For `O=Cc1ccc(O)c2ncccc12`, the logP in data set [1] was found to be 2.07. In addition, the pKa at 1000 µM in data set [2] worked out at 4.42; in data set [4], 7.01.

On to `Oc1ccc(I)c2cccnc12`, for which, in data set [1], the logP came to 3.29. The pKa at 1000 µM in data set [2] was determined as 4.43; in data set [4], 8.31.

On to `CC(=O)c1ccc(O)c2ncccc12`, for which, in data set [1], the logP turned out to be 1.96. In addition, the results for the pKa at 1000 µM in data set [2] and in data set [4] were 4.07 and 7.62, respectively.

`COc1ccc(O)c2ncccc12`: the logP in data set [1] and in data set [3] was 2.1 each time. Further, the pKa at 1000 µM in data set [2] worked out at 4.84; in data set [4], 9.96.

Take `CN(C)Cc1ccc(O)c2ncccc12`: the logP in data set [1] was found to be 2.37; in data set [3], 1.06. Further, the pKa at 1000 µM was found to be 8.66 in data set [5], 4.47 in data set [2] and 9.46 in data set [4].

Turning to `CCN(CC)Cc1ccc(O)c2ncccc12`, the lipophilicity (logP) in data set [1] was 4.41; in data set [3], 1.41. For the same compound, the pKa at 1000 µM came out at 9.32 in data set [5], 4.48 in data set [2] and 9.19 in data set [4].

Regarding `N#CCc1ccc(O)c2ncccc12`, the logP in data set [1] worked out at 1.82. The values for the pKa at 1000 µM in data set [2] and in data set [4] were 4.3 and 9.25, respectively.

`COC(=O)Cc1ccc(O)c2ncccc12`: the pKa at 1000 µM in data set [2] turned out to be 4.72; in data set [4], 9.46.

As for `CCOC(=O)Cc1ccc(O)c2ncccc12`, in data set [1], the log partition coefficient (logP) was found to be 2.27. Further, the pKa at 1000 µM in data set [2] came to 4.72; in data set [4] it was 9.4.

Turning to `Cl.Oc1cccc2cccnc12`, in the data set on Streptococcus mutans, the “log(1/MIC)” value is -0.301 and the minimal inhibitory concentration (MIC) was 2 µM.

Consider `Cl.Oc1ccc(Cl)c2cccnc12`, for which, in the data set with Streptococcus mutans, the “log(1/MIC)” value was -0.301 and the minimal inhibitory concentration (MIC) is 2 µM.

In the case of `Cl.O=[N+]([O-])c1ccc(O)c2ncccc12`, in the data set on Streptococcus mutans, the “log(1/MIC)” value is given as -1.903 and the MIC worked out at 80 µM.

With `CC(=O)c1ccc(O)c2ncccc12.Cl`, in the data set on Streptococcus mutans, the “log(1/MIC)” value is on record as -0.602 and the MIC was determined as 4 µM.

`Cc1ccc(O)c2ncccc12.Cl`: in the data set with Streptococcus mutans, the “log(1/MIC)” value is -1.301 and the MIC worked out at 20 µM.

Take `COc1ccc(O)c2ncccc12.Cl`: in the data set on Streptococcus mutans, the “log(1/MIC)” value was -1.602 and the MIC came to 40 µM.

As for `CN(C)Cc1ccc(O)c2ncccc12.Cl`, in the data set with Streptococcus mutans, the “log(1/MIC)” value is -1.602 and the minimal inhibitory concentration (MIC) turned out to be 40 µM.

As to `CCN(CC)Cc1ccc(O)c2ncccc12.Cl`, in the data set on Streptococcus mutans, the “log(1/MIC)” value was -1.602 and the MIC was 40 µM.

For `Cl.OCc1ccc(O)c2ncccc12`, in the data set with Streptococcus mutans, the “log(1/MIC)” value is on record as -2 and the MIC worked out at 100 µM.

`Cl.N#CCc1ccc(O)c2ncccc12`: in the data set on Streptococcus mutans, the “log(1/MIC)” value is reported as -1.778 and the MIC was determined as 60 µM.

Take `COC(=O)Cc1ccc(O)c2ncccc12.Cl`: in the data set with Streptococcus mutans, the “log(1/MIC)” value is -2.903 and the MIC was found to be 800 µM.

Consider `CCOC(=O)Cc1ccc(O)c2ncccc12.Cl`, for which, in the data set with Streptococcus mutans, the “log(1/MIC)” value is -2.903 and the MIC came out at 800 µM.

With `Cl.Oc1ccc(I)c2cccnc12`, in the data set with Streptococcus mutans, the “log(1/MIC)” value was -0.602 and the MIC turned out to be 4 µM.

`Cl.O=Cc1ccc(O)c2ncccc12`: in the data set on Streptococcus mutans, the “log(1/MIC)” value is given as -0.778 and the MIC is 6 µM.

As to `Oc1ccc(Cl)c2cccnc12` [CLOXYQUIN], the logP in data set [1] was found to be 2.94; in data set [3], 2.91. Further, the pKa at 1000 µM in data set [2] amounted to 3.8; in data set [4] it was 8.7.

Take `O=[N+]([O-])c1ccc(O)c2ncccc12` [NITROXOLINE]: the figures for the logP in data set [1] and in data set [3] were 0.11 and -1.17, respectively. In addition, the results for the pKa at 1000 µM in data set [2] and in data set [4] were 3.68 and 5.97, respectively.

Turning to `Oc1cccc2cccnc12` [OXYQUINOLINE], the lipophilicity (logP) in data set [1] was found to be 1.95. Also, the pKa at 1000 µM stood at 5.14 in data set [2] and 9.64 in data set [4].

In the case of `Cc1ccc(O)c2ncccc12` [TILIQUINOL], the logP in data set [1] and in data set [3] was 2.38 each time. The pKa at 1000 µM in data set [2] was found to be 5.25; in data set [4], 9.92.

Source of the values: ChEMBL document CHEMBL3244208, “Quantitative structure-activity relationships for 5-substituted 8-hydroxyquinolines as inhibitors of dental plaque” (J Med Chem, 1977).
